The text below walks through data of article PMC3694763 (Angewandte Chemie (International Ed. in English), 2012).

In test [1] the target is plasmin (Homo sapiens, UniProt P00747). As to the kind of experiment: Determination of kcat/Km, cleavage by plasmin. The test is classed as biochemical. The following applies: for selectivity for thrombin over plasmin (ratio of kcat/Km): kcat/Km thrombin versus plasmin.
Test [2] has as its target factor Xa (Homo sapiens, UniProt P00742). As to the kind of experiment: Determination of kcat/Km, cleavage by factor Xa. The following applies: for kcat/Km for factor Xa: 150 mM NaCl, 20 mM Tris pH 7.5, 2 mM CaCl2, 1% BSA, 37°C, Cy5 fluorescence. Format: biochemical.
For test [3], the target named is T1, thrombin (Homo sapiens, UniProt P00734). As to the kind of experiment: Determination of kcat/Km, cleavage by thrombin. The test is classed as biochemical. The following applies: PPRSFL replaced with norleucine-TPRSFL.
The target in test [4] is thrombin activity in developing blood clots (Mus musculus, UniProt P19221). As to the kind of experiment: Tail-clip model, ratiometric Cy5/Cy7 imaging of developing blood clots. The test is classed as in vivo. The following applies: mouse tail clot.
Test [5] relates to pro-coagulation enzymes (thrombin, plasmin, factor Xa). Format: biochemical. The following applies: 1 µM RACPP, 50 nM enzyme, 37°C; tricine gel, Cy5/Cy7 ratio image. Put shortly: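 Each ratiometric probe was incubated separately with purified enzyme for set times. Cleavage products were separated on tricine-SDS polyacrylamide gels. Gels were imaged multispectrally with 620 nm excitation, collecting Cy5 (660–720 nm) and Cy7 (760–830 nm) emission. Cy5 images were divided by Cy7 images and pseudocoloured from blue (ratio minimum) to red (ratio maximum).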

Test [6] deals with MMP-9 (Homo sapiens, UniProt P14780). As to the kind of experiment: Addition of purified MMP-9 to developing blood pools of injected mice. The test is classed as in vivo, mouse. The following applies: blood pool of injected mice; MMP-9 1 µl of 1.5 µM, 10 minutes.
The target in test [7] is T1, thrombin. Format: biochemical. The following applies: probe diluted in mouse plasma. Put shortly:
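Probe construction: Cy5 sits on the polycationic domain and the Cy7 acceptor on the polyanionic domain, joined by a thrombin-cleavable linker, so the intact probe undergoes FRET. Emission spectra were recorded in mouse plasma in a cuvette spectrofluorometer before and after adding purified thrombin. Cy5 emission peaks near 670 nm and Cy7 re-emission near 780 nm.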

plasmin, sequence (P00747 97-580 limits assumed, species assumed): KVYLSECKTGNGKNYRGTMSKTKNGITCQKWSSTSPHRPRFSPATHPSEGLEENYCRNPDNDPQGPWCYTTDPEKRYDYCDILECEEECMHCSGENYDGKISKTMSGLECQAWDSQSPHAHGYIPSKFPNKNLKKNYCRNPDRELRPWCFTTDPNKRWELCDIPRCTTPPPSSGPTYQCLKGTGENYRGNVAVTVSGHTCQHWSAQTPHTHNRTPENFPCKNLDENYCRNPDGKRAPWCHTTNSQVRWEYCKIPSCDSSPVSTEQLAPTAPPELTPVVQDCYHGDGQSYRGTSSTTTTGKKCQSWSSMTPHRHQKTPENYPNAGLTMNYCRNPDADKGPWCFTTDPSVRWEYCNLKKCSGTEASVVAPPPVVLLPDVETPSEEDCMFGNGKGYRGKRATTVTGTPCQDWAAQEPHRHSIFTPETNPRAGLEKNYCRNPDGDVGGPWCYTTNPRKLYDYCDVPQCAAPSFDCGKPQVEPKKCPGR
plasmin, sequence (P00747 581-810 limits assumed, species assumed): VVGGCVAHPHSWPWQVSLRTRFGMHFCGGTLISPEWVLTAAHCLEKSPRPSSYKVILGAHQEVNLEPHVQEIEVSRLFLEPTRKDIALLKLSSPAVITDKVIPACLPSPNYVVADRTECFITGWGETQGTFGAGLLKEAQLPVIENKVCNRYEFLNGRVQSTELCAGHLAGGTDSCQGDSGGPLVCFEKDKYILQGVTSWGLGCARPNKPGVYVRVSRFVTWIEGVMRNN
factor Xa, sequence (P00742 41-179 limits assumed): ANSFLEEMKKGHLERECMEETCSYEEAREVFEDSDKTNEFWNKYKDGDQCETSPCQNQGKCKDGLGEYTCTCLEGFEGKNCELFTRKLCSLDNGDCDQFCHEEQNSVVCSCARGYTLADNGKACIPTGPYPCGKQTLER
factor Xa, sequence (P00742 235-488 limits assumed): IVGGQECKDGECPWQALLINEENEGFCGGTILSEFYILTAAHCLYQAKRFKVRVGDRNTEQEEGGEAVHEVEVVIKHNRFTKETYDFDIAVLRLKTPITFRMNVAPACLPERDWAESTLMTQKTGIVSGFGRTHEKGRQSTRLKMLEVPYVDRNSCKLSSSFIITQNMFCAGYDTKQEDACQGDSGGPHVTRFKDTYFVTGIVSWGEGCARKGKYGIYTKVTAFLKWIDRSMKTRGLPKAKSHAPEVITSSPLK
MMP-9, sequence (P14780 107-707): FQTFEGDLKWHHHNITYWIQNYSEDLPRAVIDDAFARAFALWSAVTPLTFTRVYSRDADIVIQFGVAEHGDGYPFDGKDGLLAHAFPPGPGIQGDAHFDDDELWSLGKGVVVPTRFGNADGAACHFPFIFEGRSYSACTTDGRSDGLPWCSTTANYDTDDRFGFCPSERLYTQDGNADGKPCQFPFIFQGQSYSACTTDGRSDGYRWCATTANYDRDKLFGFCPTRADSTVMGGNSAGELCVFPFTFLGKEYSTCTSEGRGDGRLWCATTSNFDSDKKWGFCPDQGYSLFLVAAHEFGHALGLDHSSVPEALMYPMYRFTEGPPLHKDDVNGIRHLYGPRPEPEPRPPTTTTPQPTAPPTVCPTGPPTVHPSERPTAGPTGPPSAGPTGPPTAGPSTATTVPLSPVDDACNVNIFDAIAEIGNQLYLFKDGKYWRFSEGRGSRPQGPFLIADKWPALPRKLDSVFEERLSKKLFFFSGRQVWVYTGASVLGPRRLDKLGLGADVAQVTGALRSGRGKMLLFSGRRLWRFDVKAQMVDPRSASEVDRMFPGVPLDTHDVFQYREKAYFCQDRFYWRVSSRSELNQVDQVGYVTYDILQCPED

Regarding “Cy7-NH-e9-c(S-Peg12)oDPRSFL-r9-c(Cy5)-CONH2 [RACPPDPRSFL]”, the kcat/Km for plasmin in test [1] (150 mM NaCl, 20 mM Tris pH 7.5, 2 mM CaCl2, 1% BSA, 37°C, Cy5 fluorescence) came out at 10000 M⁻¹ s⁻¹. Moreover, the “selectivity for thrombin over plasmin (ratio of kcat/Km)” value in test [1] is reported as “less than 2 fold”. The “kcat/Km for factor Xa” value in test [2] is 6200 M⁻¹ s⁻¹. Also, in test [2] (kcat/Km thrombin versus factor Xa), the “selectivity for thrombin over factor Xa (ratio of kcat/Km)” value is on record as “less than 2 fold”.

Regarding “Cy7-NH-e9-c(S-Peg12)oNLeTPRSFL-r9-c(Cy5)-CONH2 [RACPPNleTPRSFL]”, in test [3], the “acceleration of thrombin cleavage relative to RACPPPPRSFL” value is listed as “approximately 90 fold”. In test [1], the “selectivity for thrombin over plasmin (ratio of kcat/Km)” value turned out to be 52.5 fold. In test [4] (10 nmol), the “Cy5/Cy7 ratio at 15 minutes post injury” value worked out at 7.2 and the “change of Cy5/Cy7 ratio at 15 minutes post injury” value is recorded as “tenfold”. Also, the “Cy5/Cy7 ratio at one minute post injury” value in test [4] (10 nmol, n = 3, mean (±SD)) is given as 0.75(±0.11). Further, in test [4] (10 nmol, n = 3, p = 0.01 vs one minute), the “Cy5/Cy7 ratio at five minutes post injury” value was 3.1(±0.45).

For the substance “Cy7-NH-e9-c(S-Peg12)oPLGC(Me)AG-r9-c(Cy5)-CONH2 [RACPPPLGC(Me)AG]”, in test [5], the “cleavage by thrombin, plasmin, factor Xa on SDS-PAGE (selectivity)” value was “not cleaved by any of the pro-coagulation enzymes”. The “Cy5/Cy7 emission ratio at the wound site over 40 minutes of clotting” value in test [4] (10 nmol control probe) was “low and stable”. Besides, the “ratiometric contrast after local addition of purified MMP-9” value in test [6] is given as “spectacular local ratiometric contrast”.

As for “Cy7-NH-e9-c(S-Peg12)oPPRSFL-r9-c(Cy5)-CONH2 [RACPPPPRSFL]”, the “selectivity for thrombin over plasmin (ratio of kcat/Km)” value in test [1] is listed as 14.3 fold. For the same substance, in test [2], the “kcat/Km for factor Xa” value is recorded as “no detectable activity”. For the same substance, in test [7] (cuvet spectrofluorometer), the “change in the Cy5/Cy7 emission ratio on addition of purified thrombin” value came out at 34 fold. For the same substance, in test [7] (approx. 670 nm), the “increase in Cy5 emission on addition of purified thrombin” value stood at 8.8 fold. In addition, the “decrease in Cy7 re-emission on addition of purified thrombin” value in test [7] (approx. 780 nm) was determined as 3.8 fold. The “cleavage by thrombin, plasmin, factor Xa on SDS-PAGE (selectivity)” value in test [5] is reported as “selective for thrombin”. Moreover, the “change in Cy5/Cy7 ratio from one to five minutes post injury” value in test [4] (10 nmol) was “no significant change”. For the same substance, the “time post injury at which a Cy5/Cy7 ratio increase was detectable” value in test [4] (10 nmol probe) is 10 min.

For lepirudin [reference compound], the “effect on cleavage and ratio change of RACPPNleTPRSFL” value in test [4] (lepirudin 0.5 mg/mouse immediately prior to probe injection) is “inhibited the cleavage and ratio change”.
